# Published values gathered from unrelated publications.
# Compare with care: the assays were run in different laboratories.
Compound,host,matrix,route,dose,notes,quantity,result
C[C@@H]1COCCN1c1cc(=O)n2c(n1)N(Cc1cncc(Cl)c1)[C@H](C(F)(F)F)CC2,C57BL/6 mouse,plasma,intraperitoneal,10 mg/kg,single dose,MRT(0-t),0.45 h
OCc1nc2ccc(NCc3ccc(C(F)(F)F)cc3)cc2[nH]1,male BALB/c mouse,plasma,intravenous,1 mg/kg,,MRT(0-inf),1.1 h
COC1=CC(c2ccc[nH]2)=N/C1=C\c1cc(Cc2ccc(OC(F)(F)F)cc2)c(C)[nH]1.Cl,male CD-1 mouse,plasma,oral,40 mg/kg,single dose,MRT(0-t),34.4 h
Cc1ccc(CCC(=O)Nc2nnc(S(N)(=O)=O)s2)cc1,male BALB/c mouse,plasma,oral,20 mg/kg,,MRT,3.74 h
CCOC(=O)c1c(NC(=O)CNC(C)C)sc2c1CCCCC2,male mouse,plasma,intraperitoneal,5 mg/kg,single dose,MRT(0-inf),1.79 h
COC1=CC(c2ccc[nH]2)=N/C1=C\c1[nH]c(Cc2ccc(OC(F)(F)F)cc2)cc1Cc1ccc(OC(F)(F)F)cc1,male CD-1 mouse,liver,oral,40 mg/kg,single dose,MRT(0-t),22.2 h
Cc1nc2ccc(OCc3ccc(C(F)(F)F)cc3)cc2[nH]1,male BALB/c mouse,plasma,oral,10 mg/kg,,MRT(0-inf),4.04 h
O=C1CCC(N2Cc3cc(C4CCN(Cc5ccccc5)CC4)ccc3C2=O)C(=O)N1 (stereo not shown),male CD-1 mouse,plasma,intravenous,1 mg/kg,,MRT(0-inf),3.34 h
CCOC(=O)C1=C(CN2CCC[C@@H]2C(=O)Nc2ccc(B(O)O)cc2)NC(c2nccs2)=N[C@H]1c1ccc(F)cc1Br,CD-1 mouse,plasma,oral,10 mg/kg,,MRT(0-inf),1 h
CC[C@H](C)[C@H](NC(=O)[C@H](CCC(=O)O)NC(=O)[C@H](CCC(=O)O)NC(=O)[C@@H]1CCCN1C(=O)[C@H](CO)NC(=O)[C@H](C)NC(=O)[C@H](CC(=O)O)NC(=O)[C@H](CCC(=O)O)NC(=O)[C@H](CCC(=O)O)NC(=O)[C@@H]1CCCN1C(=O)[C@H](CCCCNC(=O)COCCOCCNC(=O)COCCOCCNC(=O)CC[C@H](NC(=O)CCCCCCCCCCCCCCCCC(=O)O)C(=O)O)NC(=O)[C@H](C)NC(=O)[C@@H]1CCCN1C(=O)[C@H](C)NC(=O)CC(C)C)C(=O)N[C@@H](CCC(N)=O)C(=O)N[C@@H](CCCNC(=N)N)C(=O)N[C@@H](Cc1ccc(O)cc1)C(=O)N[C@@H](Cc1ccc(O)cc1)C(=O)N[C@H](C(=O)N[C@@H](CO)C(=O)N[C@@H](CC(C)C)C(=O)N[C@@H](CCCNC(=N)N)C(=O)N[C@@H](Cc1c[nH]cn1)C(=O)N[C@@H](Cc1ccc(O)cc1)C(=O)N[C@@H](Cc1ccc(O)cc1)C(=O)N[C@@H](CC(N)=O)C(=O)N[C@@H](Cc1c[nH]c2ccccc12)C(=O)N[C@@H](CC(C)C)C(=O)N[C@H](C(=O)N[C@@H](CCCNC(=N)N)C(=O)N[C@@H](CCC(N)=O)C(=O)N[C@@H](CCCNC(=N)N)C(=O)N[C@@H](Cc1ccc(O)cc1)C(N)=O)[C@@H](C)O)C(C)C,male NMRI mouse,plasma,subcutaneous,30 nmol/kg,single dose,MRT,18 h
